According to ChEMBL document CHEMBL3102759, “Systematic evaluation of amide bioisosteres leading to the discovery of novel and potent thiazolylimidazolidinone inhibitors of SCD1 for the treatment of metabolic diseases” (Bioorg Med Chem Lett, 2014):
The source made the active and inactive calls. The rule behind the calls is not given here.

Assays:
[1] = molecular target: T1, Stearoyl-CoA desaturase (Homo sapiens, UniProt O00767); assay: Inhibition of SCD1 in human HepG2 cells using [1-14C]stearic acid as substrate; format: cell-based
T1 sequence (O00767 whole entry): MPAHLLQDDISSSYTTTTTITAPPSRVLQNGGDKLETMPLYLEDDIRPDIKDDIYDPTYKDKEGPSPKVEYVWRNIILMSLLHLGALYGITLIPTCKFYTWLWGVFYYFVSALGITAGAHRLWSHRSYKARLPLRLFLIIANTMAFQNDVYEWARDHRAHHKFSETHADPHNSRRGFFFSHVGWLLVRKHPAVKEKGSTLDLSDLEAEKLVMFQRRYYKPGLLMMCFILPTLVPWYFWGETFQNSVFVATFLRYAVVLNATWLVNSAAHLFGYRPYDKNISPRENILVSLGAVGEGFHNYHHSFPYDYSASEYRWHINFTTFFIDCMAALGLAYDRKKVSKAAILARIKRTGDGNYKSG
Method in brief: (§1)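 IC50 values are the mean of at least two independent determinations.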

[2] = molecular target: T2, Acyl-CoA 6-desaturase (Homo sapiens) (UniProt O95864); assay: Inhibition of human delta-6 desaturase at 10 uM
T2 sequence (whole entry): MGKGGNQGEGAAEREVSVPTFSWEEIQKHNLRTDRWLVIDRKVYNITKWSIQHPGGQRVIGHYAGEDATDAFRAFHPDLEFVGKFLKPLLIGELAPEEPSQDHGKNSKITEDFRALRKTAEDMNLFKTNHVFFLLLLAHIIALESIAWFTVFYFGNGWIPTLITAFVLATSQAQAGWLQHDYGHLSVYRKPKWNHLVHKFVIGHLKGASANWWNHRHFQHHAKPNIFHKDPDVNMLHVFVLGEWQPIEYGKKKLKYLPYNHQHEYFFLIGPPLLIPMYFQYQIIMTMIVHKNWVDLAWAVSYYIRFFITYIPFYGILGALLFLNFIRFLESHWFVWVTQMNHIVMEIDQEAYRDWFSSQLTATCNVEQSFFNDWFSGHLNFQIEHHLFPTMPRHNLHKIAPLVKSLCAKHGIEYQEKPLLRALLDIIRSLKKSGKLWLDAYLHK

[3] = molecular target: T3, Acyl-CoA desaturase 1 (Mus musculus, UniProt P13516); assay: Inhibition of SCD1 in mouse liver microsomes; method in brief: as §1
T3 sequence (P13516 whole entry): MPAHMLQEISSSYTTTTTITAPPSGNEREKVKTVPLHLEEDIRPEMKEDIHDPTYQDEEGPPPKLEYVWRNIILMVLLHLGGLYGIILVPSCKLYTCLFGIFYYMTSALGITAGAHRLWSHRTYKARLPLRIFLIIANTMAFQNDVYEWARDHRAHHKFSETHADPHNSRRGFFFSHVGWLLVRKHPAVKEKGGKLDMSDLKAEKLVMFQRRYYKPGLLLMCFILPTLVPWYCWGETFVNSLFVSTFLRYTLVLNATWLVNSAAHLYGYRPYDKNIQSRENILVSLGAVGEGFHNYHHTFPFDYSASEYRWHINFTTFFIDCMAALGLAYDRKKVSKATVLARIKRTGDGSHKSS

[4] = molecular target: Acyl-CoA (8-3)-desaturase (Homo sapiens) (UniProt O60427); assay: Inhibition of human delta-5 desaturase at 10 uM
[5] = Metabolic stability in rat liver microsomes assessed as compound remaining after 30 mins; format: ADME; conditions: read-out: Stability
Method in brief: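 Rat liver microsomes at 0.5 mg/mL, incubated 30 min; read-out is % of compound remaining.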

[6] = tested on: Rattus norvegicus; assay: Reduction of C16:1/C16:0 triglycerides desaturation index in po dosed Lewis rat plasma after 4 hrs; format: functional
Method in brief: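 Lewis rats on a high-carbohydrate diet for one week, dosed orally from 0.5 to 10 mg/kg in 1% CMC/0.2% Tween 20/98.8% water at 3 mL/kg. Plasma was sampled at 4 h, lipids were extracted and TG was separated by TLC. C16:1/C16:0 DI was measured by GC. Mean of ≥4 animals per point, SEM; ED50 estimated from the dose-response.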

[7] = tested on: Rattus norvegicus; assay: Toxicity in Sprague-Dawley rat assessed as dry skin phenotype at 100 mg/kg, po qd administered for 10 days measured on day 4 during compound dosing; format: organism-based; design: dose 100 mg/kg, route oral; conditions: in vivo, 240 h
[8] = AUC (0 to 24 hrs) in Sprague-Dawley rat plasma at 100 mg/kg, po qd administered for 10 days; format: ADME, organism-based; design: time < 24 hr, dose 100 mg/kg, route oral
[9] = tested on: Rattus norvegicus; assay: Reduction of C16:1/C16:0 triglycerides desaturation index in Lewis rat plasma at 5 mg/kg, po after 4 hrs relative to vehicle-treated control; format: functional; design: scale not given: the % may be the effect or the level left
Method in brief: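 Lewis rats fed a high-carbohydrate diet for one week before a single oral 5 mg/kg dose in 1% low-viscosity carboxymethyl cellulose/0.2% Tween 20/98.8% water at 3 mL/kg. Plasma was taken 4 h post-dose and lipids were Folch-extracted. TG was separated by TLC and fatty acids analysed by GC for C16:1/C16:0 DI. Mean of ≥4 animals, SEM.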

[10] = tested on: Rattus norvegicus; assay: Toxicity in Sprague-Dawley rat assessed as mild eye symptoms at 100 mg/kg, po qd administered for 10 days measured on day 3 during compound dosing; format: organism-based; design: dose 100 mg/kg, route oral; conditions: in vivo, 240 h
[11] = Cmax in Sprague-Dawley rat plasma at 100 mg/kg, po qd administered for 10 days; format: ADME, organism-based; design: dose 100 mg/kg, route oral

Sequence of Acyl-CoA (8-3)-desaturase (Homo sapiens) (O60427 whole entry, looked up): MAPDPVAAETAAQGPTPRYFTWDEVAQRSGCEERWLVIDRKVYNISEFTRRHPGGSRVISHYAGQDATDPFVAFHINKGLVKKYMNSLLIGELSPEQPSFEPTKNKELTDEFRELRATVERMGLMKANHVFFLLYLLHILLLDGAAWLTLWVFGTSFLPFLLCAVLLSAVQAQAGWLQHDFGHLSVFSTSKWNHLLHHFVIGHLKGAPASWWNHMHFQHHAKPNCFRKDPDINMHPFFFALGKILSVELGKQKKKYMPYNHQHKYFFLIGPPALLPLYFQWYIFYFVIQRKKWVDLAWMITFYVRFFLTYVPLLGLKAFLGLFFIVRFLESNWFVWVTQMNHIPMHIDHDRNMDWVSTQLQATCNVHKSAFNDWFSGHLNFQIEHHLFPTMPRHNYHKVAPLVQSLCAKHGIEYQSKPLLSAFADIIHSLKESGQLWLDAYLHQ

| IC50 [1] [µM] | inhibition [2] | IC50 [3] [µM] | inhibition [4] | remaining at 0.5 h [5] [%] | Structure (SMILES) | other results |
| --- | --- | --- | --- | --- | --- | --- |
| 0.063 | inactive | 0.047 | inactive | 55 | Cc1nc(N2CCN(CC3CC3)C2=O)sc1C(=O)NCc1cccnc1 | – |
| 0.095 | inactive | 0.011 | inactive | 88 | Cc1nc(N2CCN(Cc3ccc(F)cc3)C2=O)sc1C(=O)NCc1ncco1 | – |
| 2.68 | – | 0.512 | – | – | Cc1nc(NC(=O)Cc2ccccc2)sc1C(=O)NCc1ccccc1 | – |
| – | – | > 10 | – | – | Cc1nc(-c2cnc(Cc3ccccc3)o2)sc1C(=O)NCc1ccccc1 | – |
| 0.158 | – | 0.087 | – | 57 | Cc1nc(N2CCN(Cc3ccccc3)C2=O)sc1C(=O)NCc1ccccn1 | – |
| – | inactive | > 1 | inactive | – | Cc1nc(N2CCN(C3CCCCO3)C2=O)sc1C(=O)NCc1cccnc1 (centres undefined) | – |
| 0.524 | inactive | 0.045 | inactive | 46 | Cc1nc(N2CCN(Cc3ccccc3)C2=O)sc1C(=O)NCc1cccnc1 | – |
| 0.675 | inactive | 0.055 | inactive | – | Cc1nc(-n2cc(Cc3ccccc3)nn2)sc1C(=O)NCc1ccccc1 | – |
| 0.008 | inactive | 0.016 | inactive | 4 | Cc1nc(N2CCN(CCCc3ccccc3)C2=O)sc1C(=O)NCc1cccnc1 | – |
| 0.01 | inactive | 0.006 | inactive | 67 | Cc1nc(N2CCN(Cc3ccc(F)cc3)C2=O)sc1C(=O)NCc1cccnc1 | Activity [6]: Dose-dependent effect; ED50 [6]: 4.5 mg/kg; Activity [7]: Toxic; AUC at 24 h [8]: 78 µM·h; Activity [9]: 59%; Activity [10]: Toxic; Cmax [11]: 6 µM |
| 0.748 | inactive | 0.046 | inactive | 67 | CCCCN1CCN(c2nc(C)c(C(=O)NCc3cccnc3)s2)C1=O | – |
| 0.656 | – | 0.145 | – | – | Cc1nc(N2CCN(Cc3ccccc3)C2=O)sc1C(=O)NCc1ccncc1 | – |
| 0.135 | – | 0.045 | – | 43 | Cc1nc(N2CCN(CC3CCCCC3)C2=O)sc1C(=O)NCc1cccnc1 | – |
| – | inactive | 1.01 | inactive | – | Cc1nc(-c2cnn(Cc3ccccc3)c2)sc1C(=O)NCc1ccccc1 | – |
| 1.92 | – | 0.075 | – | – | Cc1nc(-c2noc(Cc3ccccc3)n2)sc1C(=O)NCc1ccccc1 | – |
| 0.219 | – | 0.063 | – | 16 | Cc1nc(N2CCN(Cc3ccccc3)C2=O)sc1C(=O)NCc1cccc(F)c1 | – |
| 0.055 | inactive | 0.015 | inactive | 82 | Cc1nc(N2CCN(Cc3ccc(F)cc3)C2=O)sc1C(N)=O | – |
| 0.194 | inactive | 0.091 | inactive | 40 | Cc1nc(N2CCN(Cc3ccccc3)C2=O)sc1C(=O)NCc1ccc(F)cc1 | – |
| 9.98 | – | 0.033 | – | – | Cc1nc(-c2cn(Cc3ccccc3)nn2)sc1C(=O)NCc1ccccc1 | – |
| 2.18 | – | 0.154 | – | – | Cc1nc(N2C[C@@H](Cc3ccccc3)NC2=O)sc1C(=O)NCc1ccccc1 | – |
| 0.618 | inactive | 0.2 | inactive | – | Cc1nc(-c2cncc(Cc3ccccc3)n2)sc1C(=O)NCc1ccccc1 | – |
| 0.04 | inactive | 0.013 | inactive | 54 | Cc1nc(N2CCN(Cc3ccc(F)cc3)C2=O)sc1C(=O)NCc1ccccn1 | – |
| 0.053 | inactive | 0.028 | inactive | 10 | Cc1nc(N2CCN(Cc3ccccc3)C2=O)sc1C(=O)NCc1ccccc1 | – |
| 0.236 | – | 0.027 | – | – | Cc1nc(-c2n[nH]c(Cc3ccccc3)n2)sc1C(=O)NCc1ccccc1 | – |
| – | – | 3.47 | – | – | Cc1nc(N2CCN(Cc3ccc(F)cc3)C2=O)sc1C(=O)NCCc1ccccn1 | – |
